The values that follow come from ChEMBL document CHEMBL1782013, “Discovery of Potent and Selective Inhibitors of Calcium-Dependent Protein Kinase 1 (CDPK1) from C. parvum and T. gondii” (ACS Med Chem Lett, 2010).

Each structure is given as a SMILES string. Calls of active or inactive are those of the source. The calls are words filed in the database; no cut-off is given here.

The subject of one series is HL-60. The series is described as follows: Cytotoxicity against human HL60 cells up to 10 uM after 48 to 72 hrs by alamar blue assay. The format is cell-based.
The next series deals with SF-539. The series is described as follows: Cytotoxicity against human SF539 cells up to 10 uM after 48 to 72 hrs by alamar blue assay. The class given is cell-based.
For a further series, the system named is HCC 2998. The series is described as follows: Cytotoxicity against human HCC2998 cells up to 10 uM after 48 to 72 hrs by alamar blue assay. The class given is cell-based.
Series [1] can be described thus: Cytotoxicity against human CRL8155 cells up to 10 uM after 48 to 72 hrs by alamar blue assay. The format is cell-based.
In series [2] the target is T1, Calmodulin-domain protein kinase 1 (Toxoplasma gondii, UniProt Q9BJF5).
T1 sequence (Q9BJF5 whole entry): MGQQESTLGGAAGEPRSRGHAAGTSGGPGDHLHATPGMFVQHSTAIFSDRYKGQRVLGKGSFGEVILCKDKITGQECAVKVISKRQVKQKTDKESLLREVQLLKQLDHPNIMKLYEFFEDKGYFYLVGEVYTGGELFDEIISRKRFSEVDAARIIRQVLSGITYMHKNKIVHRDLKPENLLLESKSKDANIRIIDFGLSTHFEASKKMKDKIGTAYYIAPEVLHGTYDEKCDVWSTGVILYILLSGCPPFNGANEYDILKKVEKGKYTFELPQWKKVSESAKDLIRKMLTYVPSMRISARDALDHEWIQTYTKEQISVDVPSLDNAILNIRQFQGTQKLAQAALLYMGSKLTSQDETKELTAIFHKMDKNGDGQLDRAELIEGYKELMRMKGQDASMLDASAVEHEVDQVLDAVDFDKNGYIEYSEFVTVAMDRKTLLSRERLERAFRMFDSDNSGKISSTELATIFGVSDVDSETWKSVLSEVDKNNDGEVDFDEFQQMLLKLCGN
The format is cell-free, Plasma.

Series [3] concerns Cryptosporidium parvum. Briefly: Antiparasitic activity against Cryptosporidium parvum sporozoites infected in human HCT8 cells assessed as reduction of parasites level treated 1 hr after infection measured after 24 hrs. The class given is functional, organism-based. The following applies: HCT-8. Summed up:
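HCT-8 human intestinal cells infected with C. parvum sporozoites at a 1:1 ratio of HCT-8 cells to sporozoites. Cultures were exposed to a range of inhibitor concentrations starting 1 h after infection. Parasite numbers were counted after 24 h of infection.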

The subject of series [4] is Cryptosporidium parvum. Briefly: Antiparasitic activity against Cryptosporidium parvum sporozoites infected in human HCT8 cells assessed as reduction of parasites level treated immediately after infection measured after 24 hrs. The following applies: HCT-8. The class given is functional, organism-based. Summed up: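 Human intestinal HCT-8 cells were infected with C. parvum sporozoites, one sporozoite per host cell. Inhibitor was added at varying concentrations at the time of infection. Parasites present were counted 24 h after infection.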

A further series has as its system Toxoplasma gondii. The series is described as follows: Antiparasitic activity against Toxoplasma gondii infected in human fibroblasts assessed as reduction of parasite invasion. The class given is functional, organism-based.

Take `CCN1CCC(n2nc(Cc3cccc4ccccc34)c3c(N)ncnc32)CC1`: the Activity result (in the series with HL-60; with SF-539; in the series on HCC 2998; in series [1]) was “Non-toxic” each time.
For the compound `CC(C)n1nc(-c2ccc3c(c2)sc2ccccc23)c2c(N)ncnc21`, in series [2], the IC50 was over 3 µM.
With `Nc1ncnc2c1c(Cc1cccc3ccccc13)nn2CC1CCNCC1`, the Activity entry (with HL-60; with SF-539; with HCC 2998; in series [1]) was “Non-toxic” each time.
For `CC(C)(C)n1nc(Cc2cccc3ccccc23)c2c(N)ncnc21`, the Activity result (in the series on HL-60; in the series with SF-539; in the series with HCC 2998; in series [1]) was “Non-toxic” each time.
In the case of `CC(C)n1nc(-c2cnc3ccccc3c2)c2c(N)ncnc21`, the Activity result (with HL-60; in the series on SF-539; in the series with HCC 2998; in series [1]) was “Non-toxic” each time.
As for `CCN1CCC(Cn2nc(Cc3cccc4ccccc34)c3c(N)ncnc32)CC1`, the Activity result (with HL-60; in the series on SF-539; in the series on HCC 2998; in series [1]) was “Non-toxic” each time.
Take `COc1ccc2cc(-c3nn(C(C)C)c4ncnc(N)c34)ccc2c1`: the Activity entry (in the series on HL-60; with SF-539; with HCC 2998; in series [1]) was “Non-toxic” throughout.
On to `CC(C)n1nc(-c2ccc(Cl)c(Cl)c2)c2c(N)ncnc21`, for which the Activity entry (in the series on HL-60; in the series on SF-539; with HCC 2998; in series [1]) was “Non-toxic” in each case.
As for `CC(C)(C)n1nc(-c2cccc3ccccc23)c2c(N)ncnc21`, the Activity result was “Non-toxic” in the series on HL-60; “Dose-dependent effect” in the series with Cryptosporidium parvum [3]; “Non-toxic” in the series on SF-539; “Non-toxic” in the series on HCC 2998; “Dose-dependent effect” with Cryptosporidium parvum [4]; “Non-toxic” in series [1].
As for `CC(C)n1nc(-c2ccc3ccccc3c2)c2c(N)ncnc21`, the Activity entry (in the series with HL-60; in the series with SF-539; in the series on HCC 2998; in series [1]) was “Non-toxic” throughout.
Regarding `CCN1CCC(CCn2nc(Cc3cccc4ccccc34)c3c(N)ncnc32)CC1`, the Activity entry (in the series on HL-60; in the series on SF-539; with HCC 2998; in series [1]) was “Non-toxic” throughout.
Take `CC(C)(C)n1nc(-c2ccc3ccccc3c2)c2c(N)ncnc21`: the Activity result in the series on HL-60 is “Non-toxic”; in the series with Cryptosporidium parvum [3] it was “Dose-dependent effect”; in the series with SF-539, “Non-toxic”; with HCC 2998, “Non-toxic”; with Cryptosporidium parvum [4] it was “Dose-dependent effect”; in series [1], “Non-toxic”. Also, the outcome in the series on Toxoplasma gondii was Active.
With `CS(=O)(=O)N1CCC(n2nc(Cc3cccc4ccccc34)c3c(N)ncnc32)CC1`, the Activity entry (with HL-60; with SF-539; in the series with HCC 2998; in series [1]) was “Non-toxic” in each case.
As to `CCOc1ccc2cc(-c3nn(C(C)C)c4ncnc(N)c34)ccc2c1`, the Activity entry (in the series with HL-60; in the series on SF-539; in the series on HCC 2998; in series [1]) was “Non-toxic” in each case.
For `CC(C)n1nc(Cc2cccc3ccccc23)c2c(N)ncnc21`, the Activity result in the series on HL-60 is “Non-toxic”; in the series on Cryptosporidium parvum [3], “Dose-dependent effect”; in the series with SF-539, “Non-toxic”; in the series with HCC 2998, “Non-toxic”; in the series on Cryptosporidium parvum [4], “Dose-dependent effect”; in series [1] it was “Non-toxic”. Also, the result with Toxoplasma gondii was Active.
Take `CC(C)c1cccc(-c2nn(C(C)C)c3ncnc(N)c23)c1`: the Activity entry (with HL-60; in the series on SF-539; in the series with HCC 2998; in series [1]) was “Non-toxic” throughout.
